According to ChEMBL document CHEMBL1817582, “Optimization of the in vitro cardiac safety of hydroxamate-based histone deacetylase inhibitors” (J Med Chem, 2011):

Experiments:
[1] = Dissociation constant, pKa of the compound; type: physicochemical
[2] = Volume of distribution at steady state in nude mouse xenografted with human HCT116 cells at 5 mg/kg, iv; type: ADME, organism-based, HCT-116; parameters: dose 5 mg/kg, route intravenous; conditions: in vivo, read-out: Vdss
Procedure, shortened: (§1)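 Pharmacokinetics in naive Sprague-Dawley rats and in HCT116 tumor-bearing nude mice after single iv or oral dosing. Parameters reported as means: AUC, clearance, Vss, half-life, Cmax and oral bioavailability (F%).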

[3] = Half life in Sprague-Dawley rat at 2 mg/kg, iv; type: ADME, organism-based; parameters: dose 2 mg/kg, route intravenous; conditions: in vivo; procedure, shortened: as §1
[4] = Clearance in nude mouse xenografted with human HCT116 cells at 5 mg/kg, iv; type: ADME, organism-based, HCT-116; parameters: dose 5 mg/kg, route intravenous; conditions: in vivo; procedure, shortened: as §1
[5] = Solubility of compound at pH 6.8; type: physicochemical; conditions: buffer
[6] = Cmax in Sprague-Dawley rat at 10 mg/kg, po; type: ADME, organism-based; parameters: dose 10 mg/kg, route oral; conditions: in vivo; procedure, shortened: as §1
[7] = Half life in nude mouse xenografted with human HCT116 cells at 5 mg/kg, iv; type: ADME, organism-based, HCT-116; parameters: dose 5 mg/kg, route intravenous; conditions: in vivo; procedure, shortened: as §1
[8] = AUC in Sprague-Dawley rat at 2 mg/kg, iv; type: ADME, organism-based; parameters: dose 2 mg/kg, route intravenous; conditions: plasma; procedure, shortened: as §1
[9] = Oral bioavailability in nude mouse xenografted with human HCT116 cells at 20 mg/kg; type: ADME, organism-based, HCT-116; conditions: in vivo; procedure, shortened: as §1
[10] = AUC in nude mouse xenografted with human HCT116 cells at 5 mg/kg, iv; type: ADME, organism-based, HCT-116; parameters: dose 5 mg/kg, route intravenous; conditions: in vivo; procedure, shortened: as §1
[11] = Clearance in Sprague-Dawley rat at 2 mg/kg, iv; type: ADME, organism-based; parameters: dose 2 mg/kg, route intravenous; conditions: in vivo; procedure, shortened: as §1
[12] = AUC in nude mouse xenografted with human HCT116 cells at 20 mg/kg, po; type: ADME, organism-based, HCT-116; parameters: dose 20 mg/kg, route oral; conditions: in vivo; procedure, shortened: as §1
[13] = Cmax in nude mouse xenografted with human HCT116 cells at 20 mg/kg, po; type: ADME, organism-based, HCT-116; parameters: dose 20 mg/kg, route oral; conditions: in vivo; procedure, shortened: as §1
[14] = Volume of distribution at steady state in Sprague-Dawley rat at 2 mg/kg, iv; type: ADME, organism-based; parameters: dose 2 mg/kg, route intravenous; conditions: in vivo, read-out: Vdss; procedure, shortened: as §1
[15] = system: Homo sapiens; experiment: Plasma concentration in human at 800 mg, po administered as single dose; conditions: in vivo
[16] = system: Canis familiaris; experiment: Plasma concentration in dog at 150 mg/kg, po administered as single dose; type: ADME, organism-based, Canis lupus familiaris; parameters: dose 150 mg/kg, route oral; conditions: in vivo
[17] = Half life in Sprague-Dawley rat at 5 mg/kg, iv; type: ADME, organism-based; parameters: dose 5 mg/kg, route intravenous; conditions: in vivo; procedure, shortened: as §1
[18] = Metabolic stability in plasma of nude mouse xenografted with human HCT116 cells assessed as compound remaining after 3 hrs; type: ADME, cell-free, HCT-116; conditions: read-out: Stability
Procedure, shortened: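 Compound incubated in mouse plasma for three hours; percentage of compound remaining measured.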

[19] = system: Rattus norvegicus; experiment: AUC in Sprague-Dawley rat at 5 mg/kg, iv; type: ADME, organism-based, Plasma; parameters: dose 5 mg/kg, route intravenous; conditions: in vivo; procedure, shortened: as §1
[20] = Clearance in Sprague-Dawley rat at 5 mg/kg, iv; type: ADME, organism-based; parameters: dose 5 mg/kg, route intravenous; conditions: in vivo; procedure, shortened: as §1
[21] = Volume of distribution at steady state in Sprague-Dawley rat at 5 mg/kg, iv; type: ADME, organism-based; parameters: dose 5 mg/kg, route intravenous; conditions: in vivo, read-out: Vdss; procedure, shortened: as §1
[22] = system: Rattus norvegicus; experiment: AUC in Sprague-Dawley rat at 10 mg/kg, po; type: ADME, organism-based, Plasma; parameters: dose 10 mg/kg, route oral; conditions: in vivo; procedure, shortened: as §1
[23] = system: Rattus norvegicus; experiment: Oral bioavailability in Sprague-Dawley rat at 10 mg/kg; type: ADME, organism-based; conditions: in vivo; procedure, shortened: as §1

## CCCN(CCc1c[nH]c2ccccc12)Cc1ccc(/C=C/C(=O)NO)cc1
[1]
  pKa: 7.9

## Cc1nn2ccccc2c1CCNCc1ccc(/C=C/C(=O)NO)cc1
[2]
  Vd: 1.46 L/kg
[3]
  half-life: 0.915 h
[4]
  clearance: 2.78 L/h/kg
[5]
  solubility: > 1 mg/mL
[6]
  Cmax: 0.061 µM
[7]
  half-life: 1.44 h
[8]
  AUC: 2560 nM·h
[9]
  bioavailability: 2%
[10]
  AUC: 5100 nM·h
[11]
  clearance: 2.19 L/h/kg
[12]
  AUC: 362 nM·h
[13]
  Cmax: 0.202 µM
[14]
  Vd: 1.99 L/kg

## O=C(/C=C/c1ccc(CN(CCc2c[nH]c3ccccc23)CCC(F)(F)F)cc1)NO
[1]
  pKa: 4.75

## O=C(CCCCCCC(=O)Nc1ccccc1)NO [VORINOSTAT]
[15]
  concentration: 1.58 µM
[16]
  concentration: 0.96 µM

## CC(C)N(CCc1c(C(C)(C)O)[nH]c2ccccc12)Cc1ccc(/C=C/C(=O)NO)cc1
[2]
  Vd: 5.9 L/kg
[17]
  half-life: 1.3 h
[4]
  clearance: 10.6 L/h/kg
[18]
  remaining at 3 h: 54%
[19]
  AUC: 1307 nM·h
[20]
  clearance: 3.96 L/h/kg
[6]
  Cmax: 0.204 µM
[21]
  Vd: 7 L/kg
[22]
  AUC: 336 nM·h
[23]
  F: 5%
[7]
  half-life: 1 h
[9]
  bioavailability: 4%
[10]
  AUC: 463 nM·h
[12]
  AUC: 65.3 nM·h
[13]
  Cmax: 0.056 µM

## CC(C)(C)c1[nH]c2ncccc2c1CCNCc1ccc(/C=C/C(=O)NO)cc1
[2]
  Vd: 4.5 L/kg
[4]
  clearance: 5.7 L/h/kg
[7]
  half-life: 3.3 h
[9]
  bioavailability: 4%
[10]
  AUC: 2440 nM·h
[12]
  AUC: 474 nM·h
[13]
  Cmax: 0.849 µM

## O=C(/C=C/c1ccc(CNCCc2c[nH]c3ccccc23)cc1)NO
[1]
  pKa: 7.65

## Cc1[nH]c2ccccc2c1CCN(CCC(F)F)Cc1ccc(/C=C/C(=O)NO)cc1
[1]
  pKa: 5.8

## Cc1[nH]c2ccccc2c1CCN(Cc1ccc(/C=C/C(=O)NO)cc1)CC(F)F
[1]
  pKa: 4.65

## O=C(/C=C/c1ccc(CN(CCO)CCc2c[nH]c3ccccc23)cc1)NO [DACINOSTAT]
[1]
  pKa: 7.5

## O=C(/C=C/c1ccc(CN(CCc2c[nH]c3ccccc23)CC(F)(F)F)cc1)NO
[1]
  pKa: 3.2
